Results taken from ChEMBL document CHEMBL1123232, “Acyl, N-protected alpha-aminoacyl, and peptidyl derivatives as prodrug forms of the alcohol deterrent agent cyanamide” (J Med Chem, 1986).

Key:
Assay type in all cases: functional, organism-based
[1] = test system: Rattus norvegicus; test: (§1) Tested for effect on ethanol derived blood Ach levels in rats at 1.0 mmol/kg
Summary of the method: (§2)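 Fasted male Sprague-Dawley rats (185-225 g) received a single 1.0 mmol/kg ip dose at zero time, in saline or in 2% aqueous CMC if water-insoluble. Ethanol (2.0 g/kg, ip) was given at 2 or 15 h. Blood from open-chest cardiac puncture 1 h later went into 5 mM sodium azide. Headspace GC in duplicate against an AcH standard curve. Four rats per protocol; mean ± SE.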

[2] = test system: Rattus norvegicus; test: as §1; summary of the method: as §2; remark: listed apart in the source
[3] = test system: Rattus norvegicus; test: Compound was tested for effect on ethanol derived blood Ach levels in rats at the administrations (pro drug administration of 1.0 mmol/kg) oral(po)
Summary of the method: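 A single 1.0 mmol/kg dose was given by stomach tube at zero time to fasted male Sprague-Dawley rats (185-225 g). Ethanol (2.0 g/kg, ip) was given 1 h before sacrifice: blood sampled at 4 h, or over 48 h with ethanol at 1, 4, 11, 23, 35 and 47 h, two rats per time. Cardiac blood went into sodium azide; AcH was measured by headspace GC in duplicate.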

[4] = test system: Rattus norvegicus; test: Compound was tested for effect on ethanol derived blood Ach levels in rats at administration (pro drug administration of 1.0 mmol/kg) ip; summary of the method: as §2

SMILES | Concentration [1] | Concentration [2] | Concentration [3] | Concentration [4]
N#CNC(=O)OCc1ccccc1 | 50 µM | 1200 µM | – | –
N#CNC(=O)Cc1ccccc1 | 1300 µM | 1250 µM | – | –
N#CNC(=O)CNC(=O)c1ccccc1 | 200 µM | 400 µM | – | –
CC(=O)NC#N | 50 µM | 250 µM | 350 µM | 400 µM
CC(C)C[C@H](NC(=O)c1ccccc1)C(=O)NC#N | 300 µM | 1000 µM | – | –
CC(C)C[C@H](NC(=O)[C@@H]1CCC(=O)N1)C(=O)NC#N | 25 µM | 200 µM | – | –
N#CNC(=O)c1ccccc1 | 100 µM | 300 µM | – | –
N#CN | 225 µM | 1050 µM | – | –
N#CNC(=O)C1CCC(=O)N1C(=O)OCc1ccccc1 (stereo not given) | 35 µM | 175 µM | – | –
CCCC(=O)NC#N | 250 µM | 1750 µM | – | –
N#CNC(=O)[C@H](Cc1ccccc1)NC(=O)[C@@H]1CCC(=O)N1 | 150 µM | 1150 µM | – | –
N#CNC(=O)C12CC3CC(CC(C3)C1)C2 | 75 µM | 1250 µM | – | –
CC(C)C[C@H](NC(=O)CNC(=O)OCc1ccccc1)C(=O)NC#N | 35 µM | 1050 µM | – | –
CC(C)(C)C(=O)NC#N | 200 µM | 1200 µM | – | –
CCCCCCCCCCCCCCCCCC(=O)NC#N | 600 µM | 1300 µM | – | –
N#CNC(=O)CNC(=O)OCc1ccccc1 | 35 µM | 900 µM | 125 µM | 850 µM
CCCCCCCCCCCCCCCC(=O)NC#N | 1100 µM | 1600 µM | 1300 µM | 1150 µM
